Calls of active or inactive are those of the source. The calls are words filed in the database; no cut-off is given here.
Tests used:
[1] = molecular target: T1, E3 ubiquitin-protein ligase XIAP (Homo sapiens, UniProt P98170); test: Antagonist activity at XIAP-BIR3 domain (unknown origin) assessed as inhibition of interaction with SMAC at 5 mM by fluorescence polarization assay relative to control
Summary of the method: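 Competitive FP binding of a SMAC-derived fluorescent tracer, AbuRPFK(5&6FAM)-amide (5 nM), to XIAP-BIR3 (20 nM). Compound was tested at 5 mM and equilibrated at room temperature. Polarization was read at ex 485/em 538 nm and reported as percent inhibition, mean of at least two runs.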

[2] = molecular target: Baculoviral IAP repeat-containing protein 2 (Homo sapiens) (UniProt Q13490); test: Antagonist activity at cIAP1-BIR3 domain (unknown origin) assessed as inhibition of interaction with SMAC at 5 mM by fluorescence polarization assay relative to control
Baculoviral IAP repeat-containing protein 2 (Homo sapiens), sequence (Q13490 whole entry, the tested form may be a part): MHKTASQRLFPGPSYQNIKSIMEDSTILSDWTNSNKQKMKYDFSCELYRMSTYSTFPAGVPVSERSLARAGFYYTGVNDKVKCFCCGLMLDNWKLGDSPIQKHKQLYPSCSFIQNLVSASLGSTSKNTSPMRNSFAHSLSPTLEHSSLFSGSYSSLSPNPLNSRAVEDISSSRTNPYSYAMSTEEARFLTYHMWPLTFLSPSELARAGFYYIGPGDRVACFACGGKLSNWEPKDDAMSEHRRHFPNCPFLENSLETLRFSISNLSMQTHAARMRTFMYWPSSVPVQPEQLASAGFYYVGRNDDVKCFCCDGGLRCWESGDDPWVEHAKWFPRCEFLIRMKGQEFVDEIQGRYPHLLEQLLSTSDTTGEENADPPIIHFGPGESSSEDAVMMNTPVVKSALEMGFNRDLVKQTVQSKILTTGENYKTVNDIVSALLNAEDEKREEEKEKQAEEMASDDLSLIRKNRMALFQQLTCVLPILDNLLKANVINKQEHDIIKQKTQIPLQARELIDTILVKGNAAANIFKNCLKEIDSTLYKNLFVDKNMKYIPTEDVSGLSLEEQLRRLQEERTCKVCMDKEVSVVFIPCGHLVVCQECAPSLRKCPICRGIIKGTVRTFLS
Summary of the method: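 Competitive FP assay: cIAP1-BIR3 (4 nM) with a 2 nM SMAC-derived FAM peptide tracer, AbuRPFK(5&6FAM)-amide. Compound was tested at 5 mM. Polarization was read at ex 485/em 538 nm and expressed as percent inhibition, mean of at least two runs.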

[3] = molecular target: T1, E3 ubiquitin-protein ligase XIAP; test: Antagonist activity at XIAP-BIR3 domain (unknown origin) assessed as inhibition of interaction with SMAC at 155 uM by fluorescence polarization assay relative to control
[4] = molecular target: Baculoviral IAP repeat-containing protein 2 (Homo sapiens) (UniProt Q13490); test: Antagonist activity at cIAP1-BIR3 domain (unknown origin) assessed as inhibition of interaction with SMAC at 0.01 uM by fluorescence polarization assay relative to control
[5] = molecular target: T1, E3 ubiquitin-protein ligase XIAP; test: Antagonist activity at full-length FLAG-tagged XIAP (unknown origin) transfected in HEK293 cells assessed as inhibition of interaction with caspase 9 after 2 hrs by immunoprecipitation assay; type: cell-based
MDA-MB-231 [6] = test: Antitumor activity against human MDA-MB-231 cells xenografted in Balb/c SCID mouse assessed as tumor growth inhibition at 100 mg/kg, po qd measured every 3 days; type: functional, organism-based
Summary of the method: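 Balb/c scid mice were inoculated s.c. with 5 x 10^6 MDA-MB-231 cells and dosing began when group (n=8) mean tumor volume reached 100 mm³. Arms: 100 mg/kg i.p. b.i.d., 100 mg/kg p.o. q.d., or vehicle. Tumor volume (length x width x width x 0.5) measured every 3 days; body weight recorded daily.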

[7] = molecular target: T1, E3 ubiquitin-protein ligase XIAP; settings: 0.05 uM
EVSA-T = test: cells; settings: Homo sapiens, 72 h
MDA-MB-231 [8] = test: cells; settings: Homo sapiens, MDA-MB-231, 72 h
HCT-116 = test: cells; settings: Homo sapiens, HCT-116, 72 h
[9] = molecular target: T1, E3 ubiquitin-protein ligase XIAP; test: Antagonist activity at XIAP-BIR3 domain (unknown origin) assessed as inhibition of interaction with SMAC at 1 mM by fluorescence polarization assay relative to control
[10] = molecular target: T1, E3 ubiquitin-protein ligase XIAP; test: Antagonist activity at XIAP-BIR3 domain (unknown origin) assessed as inhibition of interaction with SMAC at 1000 uM by fluorescence polarization assay relative to control
Mus musculus [11] = test: Reduction of cIAP1 level in human MDA-MB-231 cells xenografted in Balb/c SCID mouse at 100 mg/kg, ip measured after 1 to 6 hrs by Western blot analysis relative to vehicle-treated control; type: functional, organism-based
Summary of the method: (§1)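 Male Balb/c scid mice bearing MDA-MB-231 tumors received a single 100 mg/kg i.p. dose in 10% DMSO/90% saline (freebase equivalent). Tumors were harvested at 1, 6 and 24 h and snap frozen. Lysates were ground under liquid nitrogen in Triton lysis buffer with NaF/Na3VO4, and equal protein was run on SDS-PAGE. Blots were probed for cIAP1, XIAP, cleaved PARP and cleaved caspase-3, with infrared detection; comparison against vehicle-dosed tumors.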

Mus musculus [12] = test: Reduction of cIAP1 level in human MDA-MB-231 cells xenografted in Balb/c SCID mouse at 100 mg/kg, ip measured after 1 hr by MSD plate-based method relative to vehicle-treated control; type: functional, organism-based
Mus musculus [13] = test: Reduction of cIAP1 level in human MDA-MB-231 cells xenografted in Balb/c SCID mouse at 100 mg/kg, ip measured after 24 hrs by Western blot analysis; type: functional, organism-based; summary of the method: as §1
Mus musculus [14] = test: Reduction of XIAP level in human MDA-MB-231 cells xenografted in Balb/c SCID mouse at 100 mg/kg, ip measured after 1 to 24 hrs by Western blot analysis; type: functional, organism-based; summary of the method: as §1
Mus musculus [15] = test: Increase in cleaved PARP level in human MDA-MB-231 cells xenografted in Balb/c SCID mouse at 100 mg/kg, ip measured after 1 to 24 hrs by Western blot analysis; type: functional, organism-based; summary of the method: as §1
Mus musculus [16] = test: Increase in cleaved caspase-3 level in human MDA-MB-231 cells xenografted in Balb/c SCID mouse at 100 mg/kg, ip measured after 1 to 24 hrs by Western blot analysis; type: functional, organism-based; summary of the method: as §1
MDA-MB-231 [17] = test: Antitumor activity against human MDA-MB-231 cells xenografted in Balb/c SCID mouse assessed as tumor growth inhibition at 100 mg/kg, ip bid measured every 3 days
Mus musculus [18] = test: Toxicity in Balb/c SCID mouse xenografted with human MDA-MB-231 cells assessed as effect on body weight at 100 mg/kg, ip bid measured everyday during compound dosing; settings: in vivo
[19] = molecular target: T1, E3 ubiquitin-protein ligase XIAP; test: Antagonist activity at XIAP-BIR3 domain (unknown origin) assessed as inhibition of interaction with SMAC at 495 uM by fluorescence polarization assay relative to control

T1 sequence (P98170 whole entry, the tested form may be a part): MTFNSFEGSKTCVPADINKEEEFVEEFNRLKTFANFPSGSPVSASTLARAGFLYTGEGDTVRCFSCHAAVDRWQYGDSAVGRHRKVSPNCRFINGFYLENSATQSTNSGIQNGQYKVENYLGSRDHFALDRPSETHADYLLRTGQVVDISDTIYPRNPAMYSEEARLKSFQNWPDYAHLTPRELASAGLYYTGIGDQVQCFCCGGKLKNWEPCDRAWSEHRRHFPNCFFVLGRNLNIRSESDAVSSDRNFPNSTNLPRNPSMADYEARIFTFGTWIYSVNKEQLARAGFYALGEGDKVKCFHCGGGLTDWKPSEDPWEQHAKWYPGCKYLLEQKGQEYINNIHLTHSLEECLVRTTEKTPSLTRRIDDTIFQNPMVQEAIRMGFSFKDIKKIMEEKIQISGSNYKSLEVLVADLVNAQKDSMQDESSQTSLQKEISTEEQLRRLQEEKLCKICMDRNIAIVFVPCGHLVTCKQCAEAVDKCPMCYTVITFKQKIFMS

O=C(CN1CCNCC1)N1CCCCC1
inhibition [1]: 38%
inhibition [2]: 16%

COc1ccc2c(c1)N(C(=O)CN1CCN[C@H](C)C1)CC2
inhibition [3]: 49%

CN[C@@H](C)C(=O)N[C@H]1CN(C(=O)CC(C)C)CC[C@H]2CC[C@@H](C(=O)NC(c3ccccc3)c3ccccc3)N2C1=O [XEVINAPANT]
inhibition [4]: 98%
EC50 [5]: 34 nM
TGI (MDA-MB-231 [6]): Active
inhibition [7]: 70%
EC50 (EVSA-T): 2.1 nM
EC50 (MDA-MB-231 [8]): 19 nM
EC50 (HCT-116): > 10000 nM

C[C@@H]1CN(CC(=O)N2CCc3ccc(N)cc32)CCN1
inhibition [9]: 56%
inhibition [10]: 56%

Brc1cnn(C2CCNCC2)c1
inhibition [1]: 33%
inhibition [2]: 55%

COC[C@H]1CN[C@H](C)CN1CC(=O)N1CC(C)(C)c2cnc(Cc3ccccc3)cc21
Activity (Mus musculus [11]): Active
Activity (Mus musculus [12]): Active
Activity (Mus musculus [13]): inactive
Activity (Mus musculus [14]): inactive
Activity (Mus musculus [15]): Active
Activity (Mus musculus [16]): Active
EC50 (EVSA-T): 100 nM
EC50 (MDA-MB-231 [8]): 590 nM
EC50 (HCT-116): > 10000 nM
TGI (MDA-MB-231 [17]): Active
Activity (Mus musculus [18]): Non-toxic

C[C@@H]1CN(CC(=O)N2CCc3ccccc32)CCN1
inhibition [19]: 52%

Source: ChEMBL document CHEMBL3600342, “Fragment-Based Drug Discovery Targeting Inhibitor of Apoptosis Proteins: Discovery of a Non-Alanine Lead Series with Dual Activity Against cIAP1 and XIAP” (J Med Chem, 2015)
